In ChEMBL document CHEMBL1157078, “Cytotoxic activities of several geranyl-substituted flavanones” (J Nat Prod, 2010):
pEC50: −log10 of the molar value.

How the values were obtained:
U-266 = assay: Cytotoxicity against human U266 cells assessed as viable cells after 72 hrs by calcein AM assay; assay type: functional, cell-based; settings: U-266, 72 h
Summary of the method: (§1)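 Cells kept in DMEM with 10% FBS, L-glutamine and antibiotics at 37 °C, 5% CO2, and seeded at about 1.25×10^5 cells/mL, then left 3 h to stabilize. Six 3-fold dilutions were added in triplicate (final 100 to 0.4 μM, DMSO ≤0.6%) for 72 h. Viable cells were stained with 2 μM calcein AM for 1 h and fluorescence read at 485/538 nm. EC50 came from dose-response curves of three independent measurements, ±SD.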

THP-1 = assay: Cytotoxicity against human THP1 cells after 72 hrs by erythosin B staining method; assay type: functional, cell-based; settings: THP-1, 72 h
Summary of the method: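 THP-1 cells from ECACC, kept in RPMI with 10% FBS, 2% L-glutamine and 1% penicillin/streptomycin at 37 °C, 5% CO2. Compounds in DMSO were added at five increasing concentrations and cells incubated 72 h. Cells were mixed 1:1 with 0.1% erythrosin B in PBS (pH 7.2-7.4), and unstained (viable) and red (nonviable) cells counted by hemocytometer. EC50 came from dose-response curves of three independent measurements, ±SD.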

MCF7 = assay: Cytotoxicity against human MCF7 cells assessed as viable cells after 72 hrs by calcein AM assay; assay type: functional, cell-based; settings: MCF7, 72 h; summary of the method: as §1
BJ = assay: Cytotoxicity against human BJ cells assessed as viable cells after 72 hrs by calcein AM assay; assay type: cell-based; summary of the method: as §1
RPMI-8226 = assay: Cytotoxicity against human RPMI8226 cells assessed as viable cells after 72 hrs by calcein AM assay; assay type: functional, cell-based; settings: RPMI-8226, 72 h; summary of the method: as §1
CCRF-CEM = assay: Cytotoxicity against human CEM cells assessed as viable cells after 72 hrs by calcein AM assay; assay type: functional, cell-based; summary of the method: as §1
HeLa = assay: Cytotoxicity against human HeLa cells assessed as viable cells after 72 hrs by calcein AM assay; assay type: functional, cell-based; summary of the method: as §1

| SMILES | pEC50 (U-266) | pEC50 (THP-1) | pEC50 (MCF7) | pEC50 (BJ) | pEC50 (RPMI-8226) | pEC50 (CCRF-CEM) | pEC50 (HeLa) |
| --- | --- | --- | --- | --- | --- | --- | --- |
| CC(C)=CCC/C(C)=C/Cc1c(O)cc2c(c1O)C(=O)C[C@@H](c1ccc(O)c(O)c1)O2 [NYMPHAEOL A] | 5.62 | > 5.00 | > 5.00 | 5.23 | > 5.00 | 5.49 | > 5.00 |
| COc1cc([C@H]2Oc3cc(O)c(C/C=C(\C)CCC=C(C)C)c(O)c3C(=O)[C@@H]2O)ccc1O | < 5.00 | < 5.00 | < 5.00 | < 5.00 | < 5.00 | < 5.00 | < 5.00 |
| COc1cc([C@@H]2CC(=O)c3c(cc(O)c(C/C=C(\C)C/C=C/C(C)(C)O)c3O)O2)ccc1O [TOMENTODIPLACONE B] | < 5.00 | < 5.00 | < 5.00 | < 5.00 | < 5.00 | < 5.00 | < 5.00 |
| COc1ccc([C@@H]2CC(=O)c3c(O)cc(O)cc3O2)cc1O [HESPERETIN] | < 5.00 | < 5.00 | < 5.00 | < 5.00 | < 5.00 | < 5.00 | < 5.00 |
| CC[C@@]1(O)C(=O)OCc2c1cc1n(c2=O)Cc2cc3ccccc3nc2-1 [CAMPTOTHECIN] |  | 6.80 |  |  |  |  |  |
| CC(C)=CCC/C(C)=C/Cc1cc(C2CC(=O)c3c(O)cc(O)cc3O2)c(O)cc1O (racemic) [KUWANON E] | < 5.00 | < 5.00 | < 5.00 | < 5.00 | < 5.00 | < 5.00 | < 5.00 |
| O=C1c2c(O)cc(O)cc2O[C@H](c2ccc(O)c(O)c2)[C@H]1O [(+)-TAXIFOLIN] | < 5.00 | < 5.00 | < 5.00 | < 5.00 | < 5.00 | < 5.00 | < 5.00 |
| CCOC(=O)NC1=C(N2CC2)C(=O)C(NC(=O)OCC)=C(N2CC2)C1=O [DIAZIQUONE] | 5.55 |  | 5.40 | > 5.00 | 5.47 | 6.07 | 5.19 |
| COc1cc(O)c([C@@H]2CC(=O)c3c(O)cc(O)cc3O2)cc1C/C=C(\C)CCC=C(C)C | < 5.00 | < 5.00 | < 5.00 | < 5.00 | < 5.00 | < 5.00 | < 5.00 |
| CC(C)=CCC/C(C)=C/Cc1c(O)cc2c(c1O)C(=O)C[C@@H](c1ccc(O)cc1)O2 [BONANNIONE A] | < 5.00 | < 5.00 | < 5.00 | < 5.00 | < 5.00 | 4.94 | < 5.00 |
| COc1cc([C@@H]2CC(=O)c3c(cc(O)c(C/C=C(\C)CCC=C(C)C)c3O)O2)cc(OC)c1O | < 5.00 | < 5.00 | < 5.00 | < 5.00 | < 5.00 | < 5.00 | < 5.00 |
| C=C(C)C(O)CC/C(C)=C/Cc1c(O)cc2c(c1O)C(=O)C[C@@H](c1ccc(O)c(OC)c1)O2 (stereo partly specified) [TOMENTODIPLACONE] | < 5.00 | < 5.00 | < 5.00 | < 5.00 | < 5.00 | < 5.00 | < 5.00 |
| COc1cc([C@@H]2CC(=O)c3c(cc(O)c(C/C=C(\C)CCC=C(C)C)c3O)O2)ccc1O | > 5.00 | > 5.00 | > 5.00 | > 5.00 | > 5.00 | > 5.00 | 5.04 |
| CC[C@H](CO)Nc1nc(NCc2ccccc2O)c2ncn(C(C)C)c2n1 [OLOMOUCINE II] | 5.14 |  | 5.34 | 5.27 | 5.22 | 5.09 | 5.00 |
| COc1cc([C@@H]2CC(=O)c3c(cc(O)c(C/C=C(\C)CCC=C(C)C)c3O)O2)cc(O)c1O | 5.26 | > 5.00 | > 5.00 | 5.33 | 5.14 | > 5.00 | 5.13 |
| O=C1C[C@@H](c2ccc(O)cc2)Oc2cc(O)cc(O)c21 [NARINGENIN] | < 5.00 | < 5.00 | < 5.00 | < 5.00 | < 5.00 | < 5.00 | < 5.00 |
| CC(C)=CCC/C(C)=C/Cc1c(O)cc2c(c1O)C(=O)C[C@@H](c1cc(O)cc(O)c1)O2 | 5.72 | 5.07 | > 5.00 | 5.12 | 5.15 | 4.91 | 5.20 |
